# High-throughput results: PubChem, several laboratories
# SKN-1 inh: blocks SKN-1 activity in C. elegans; 360,000 compounds, 0.49% hits; inhibition, % at 21.8 µM; C. elegans VP596 Pgst-4::GFP/RFP ratio, acrylamide-induced, 24 h;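 active = interference check ratio from 0.5 to 1.5 plus GFP to RFP signal ratio inhibition reaching or exceeding a fixed threshold, cut at about 30% in these data, passing the limit was not always enough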
# T cell modulator: modulates CD8 T cell binding to vesicles; 2C CD8+ T cell-vesicle binding, flow cytometry; hits give low values; response (vesicle binding), % at 7 µM; 330,000 compounds, 0.068% hits; AID 2052;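 active = response, share of CD8 T cells binding vesicles, and their 90th percentile fluorescence all below set limits, cut at about 80% in these data, passing the limit was not always enough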;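 also: values below 100% mean blocked vesicle binding to the CD8+ T cells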
#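 Benchmarks: naked versus QL9-loaded vesicles / Assay system: purified 2C TCR transgenic mouse naive CD8+ T cells / Technique: high-throughput flow cytometry with anti-B7-1 and anti-CD8 staining / Timing: Cell–vesicle co-incubation 1.5 h at 37 °C, staining 20 min on ice / Read-out: percent CD8+ FL2 mean versus row control / Probe or stimulus: QL9-loaded Drosophila micro-vesicles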
# Rce1 inhib: blocks yeast Ras-converting enzyme; Q03530; yeast membranes, quenched prenylated peptide cleavage fluorescence; 290,000 compounds, 0.27% hits; calls only; AID 2563;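 active = fall in fluorescence gain of 50% or more versus controls, with final raw signal at or below 3038400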;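 also: plate controls were neutral control wells for no effect and wells lacking membranes for full effect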
# Myeloid diff MLP: promotes myeloid progenitor differentiation | ER-HoxA9 myeloid progenitors, lysozyme-GFP differentiation, flow cytometry | calls only at 10 µM | 360,000 compounds, 1% hits | AID 624256;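 active = normalized GFP-positive differentiation at or above the plate's own cutoff, the solvent-only control mean plus 3 SD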;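 also: cells exposed to compound for four days before flow analysis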
# Rin1-Abl PPI inh: blocks binding of human Rin1 to Abl. P00519+Q13671. TR-FRET Rin1/Abl binding, biochemical. inhibition, % at 7.35 µM. 360,000 compounds, 0.4% hits. AID 588664; in the data active = inhibition above about 5%, passing the limit was not always enough
# GRK2 inh: inhibitors of human GRK2 displacing RNA aptamer | bead flow cytometry, FAM-aptamer displacement from GRK2 | 330,000 compounds, 0.59% hits | inhibition of aptamer binding, % at 10 µM;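 active = inhibition of aptamer binding above 40%, roughly 3 SD of noise, on plates passing a quality check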;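 also: median bead fluorescence of bound FAM aptamer so fluorescent compounds give negative values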
# Target sequence (P25098 whole entry, looked up): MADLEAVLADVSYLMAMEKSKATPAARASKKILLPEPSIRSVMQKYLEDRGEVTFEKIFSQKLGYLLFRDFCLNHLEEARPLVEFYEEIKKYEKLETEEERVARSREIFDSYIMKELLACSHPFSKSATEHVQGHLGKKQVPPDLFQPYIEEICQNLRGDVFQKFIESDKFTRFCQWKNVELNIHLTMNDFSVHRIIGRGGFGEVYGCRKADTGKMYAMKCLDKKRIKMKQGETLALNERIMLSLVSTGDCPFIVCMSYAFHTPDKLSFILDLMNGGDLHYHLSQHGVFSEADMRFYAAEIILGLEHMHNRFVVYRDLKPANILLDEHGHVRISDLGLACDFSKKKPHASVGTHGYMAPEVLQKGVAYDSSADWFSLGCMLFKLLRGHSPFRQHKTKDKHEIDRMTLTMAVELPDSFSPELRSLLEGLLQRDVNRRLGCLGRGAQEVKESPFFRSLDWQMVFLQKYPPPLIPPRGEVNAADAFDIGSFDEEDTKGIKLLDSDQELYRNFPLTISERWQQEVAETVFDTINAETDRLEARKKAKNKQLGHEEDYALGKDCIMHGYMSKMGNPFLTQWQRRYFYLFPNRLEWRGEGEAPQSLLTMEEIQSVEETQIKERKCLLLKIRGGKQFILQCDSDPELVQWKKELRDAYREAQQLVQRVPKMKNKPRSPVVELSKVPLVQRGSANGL
# GRK2 inh confirm: confirmation of human GRK2 inhibitors displacing RNA aptamer | shares compounds with GRK2 inh | bead-bound GRK2, FAM-aptamer displacement, flow cytometry | aptamer displacement, % at 10 µM | 2,000 compounds, 4% hits | AID 504451;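 active = aptamer displacement above 40%, near three times the noise of non-fluorescent compounds, on plates passing quality checks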;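 also: negative values mostly reflect intrinsic compound fluorescence rather than true enhancement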
# Aptamer quench: quenches fluorescent RNA aptamer, GRK2 hit artifact; shares compounds with GRK2 inh; Fluorescent RNA aptamer beads, quenching, flow cytometry; hits give high values; 110 tested, under 10 active; fluorescence change (kMESF span), kMESF (test concentration not listed);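 active = compounds whose bead fluorescence drops by more than 37 kMESF across the dose range, marking them as dye quenchers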
# Aptamer quench SP: aptamer fluorescence quenching in GRK2 counter-screen; shares compounds with GRK2 inh; Carboxyfluorescein RNA aptamer on beads, flow cytometry quenching; hits give low values; fluorescence response (% of DMSO), % at 10 µM; 2,000 tested, under 10 active;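 active = compounds that quench the bead-bound fluorescent RNA probe, cutting fluorescence to under half of the solvent control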;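 also: counterscreen run without GRK2 so only probe quenching by compound is measured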
# GRK2 confirm 2: confirmation of human GRK2 inhibitors binding RNA aptamer site | bead-bound GRK2, FAM-aptamer displacement, flow cytometry | inhibition of aptamer binding, % at 10 µM | shares compounds with GRK2 inh | 360 tested, under 10 active | AID 504782;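 active = inhibition of aptamer binding above 40%, about triple the noise seen with nonglowing compounds, on plates passing quality control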;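 also: negative values mostly come from compounds that fluoresce themselves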
# Aptamer quench 2: quenches fluorescent RNA aptamer, GRK2 hit artifact. shares compounds with GRK2 inh. Streptavidin beads, FAM-RNA aptamer fluorescence quenching, flow cytometry. change in fluorescence (kMESF span), kMESF (test concentration not listed). 25 tested, under 10 active. AID 504819;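 active = compounds quenching the bead-bound labeled aptamer, with fluorescence dropping by more than 37 kMESF over the dose range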
# FAM quench SP: counter-screen for GRK2 binding hits: quenchers of fluorescent RNA aptamer. shares compounds with GRK2 inh. carboxyfluorescein RNA aptamer beads, flow cytometry quenching; hits give low values. fluorescence response vs DMSO, % at 10 µM. 360 tested, under 10 active;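 active = response vs DMSO under 50%, meaning signal dropped by over half, treated as fluorescence quencher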;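 also: labelled aptamer on streptavidin beads without GRK2 as a quench counter-screen; 100% = bead fluorescence of DMSO wells and lower means quenching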
# FAM quench DR: counter-screen for GRK2 aptamer binding inhibitors: aptamer fluorescence quenching. shares compounds with GRK2 inh. Bead-bound FAM RNA aptamer fluorescence quenching, flow cytometry; hits give low values. fluorescence ratio to DMSO, % at 11.1 µM. 35 tested, under 10 active;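 active = compounds that dim the fluorescent label, raw bead signal shifting by over 33 units between lowest and highest dose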
# An asterisk follows results filed as active; i = inactive; u = inconclusive; x = not tested or not shown; + = active, no number. This is a sample that favours compounds with a hit; in the whole collection about 2.6% have one here.
SMILES,SKN-1 inh,T cell modulator,Rce1 inhib,Myeloid diff MLP,Rin1-Abl PPI inh,GRK2 inh,GRK2 inh confirm,Aptamer quench SP,others
O=C(NCc1cccnc1)C(=O)NCC(c1ccco1)N1CCN(c2ccccc2F)CC1 (centres undefined),16,147,i,i,-2,0,x,x,
CCC1Sc2ccc(S(=O)(=O)CCC(=O)N3CCc4ccccc43)cc2NC1=O (centres undefined),-10,399,i,i,5,57*,3,97,GRK2 confirm 2=1;FAM quench SP=104
Cc1ccc(S(=O)(=O)N2[C@H](CC(=O)c3ccc(F)cc3)OC[C@@H]2C(C)C)cc1,10,x,x,i,x,x,x,x,
C#CCSc1nc2sc3c(c2c(=O)n1C)CCC3,1,80,i,i,1,55*,53*,164,Aptamer quench=4;GRK2 confirm 2=67*;Aptamer quench 2=-2.9;FAM quench SP=102;FAM quench DR=99
CC(=O)Nc1ccc(-c2ccnc3c2CC(C)(C(=O)Nc2cccc(OC(F)(F)F)c2)O3)cc1 (centres undefined),6,x,x,i,2,x,x,x,
Cc1ccc(OCC(=O)O/N=C(\N)c2cccnc2)cc1,-4,286,i,i,0,0,x,x,
C#CCNC(=O)C1=C[C@H](C2CCCCC2)C[C@H](OCc2ccc(CO)cc2)O1,8,668,i,i,-1,0,x,x,
O=C(CSc1nc2ccccc2[nH]1)c1c[nH]c2ccccc12,-12,257,i,i,-2,0,x,x,
CCOc1ccc(CCNC(=O)Nc2cccc(OC)c2)cc1OCC,2,384,i,i,4,41*,x,x,GRK2 confirm 2=-8;FAM quench SP=98
COC(=O)CSc1nc(COc2ccccc2)nc2ccccc12,11,165,i,i,1,0,x,x,
CCc1ccccc1NC(=O)CCS(=O)(=O)c1ccc(OC)cc1,-4,255,i,i,4,53*,27,99,Aptamer quench=2.8;Aptamer quench 2=0.3
COCOCCn1cc(CN2CCS(=O)(=O)N(Cc3ccc(-c4ccc(OC)c(OC)c4)cc3)C(CC(C)C)C2=O)nn1 (centres undefined),0,x,x,i,0,x,x,x,
Cc1ccc2oc(=O)c3cnn(CC(=O)NCCc4ccsc4)c3c2c1,-6,0,i,i,-4,61*,5,102,
Cc1ccc2c(c1)/C(=C/c1ccco1)C(=O)N2,14,254,i,i,-4,94*,0,98,
Cc1ccc(C(=O)Nc2cccc(C(F)(F)F)c2)cc1NC(=O)c1c[nH]c2cc(C(F)(F)F)ccc2c1=O,10,228,x,i,0,0,-14,97,
CCOC(=O)Cc1cc(=O)n2[nH]c(C)c(-c3ccc(OC)cc3)c2n1,9,306,i,i,3,71*,-3,99,
Nc1nc2ccc([N+](=O)[O-])cc2[nH]1,11,113,i,i,-4,0,x,x,
CCOc1ccc(OCCC(=O)N2CCc3cc(OC)c(OC)cc3C2)cc1,2,518,i,i,1,94*,-3,97,
COc1ccc(CN(C)C(=O)c2cccc(S(=O)(=O)N3CCCc4ccccc43)c2)c(OC)c1OC,3,x,x,i,0,x,-32,99,
Cc1cccc(N2CC(C(=O)Nc3cccc(S(=O)(=O)N4CCCCC4)c3)CC2=O)c1C (centres undefined),-11,301,x,i,4,2,-3,98,
COc1ccc(/C=C/c2c(-c3ccc(OC)cc3)oc(=O)c3cc(OC)c(OC)cc23)cc1,8,0,x,i,0,6,x,x,
Cc1cc2ccccc2n1CCNC(=O)C(C)Oc1ccccc1 (centres undefined),36,398,i,i,2,85*,28,97,Aptamer quench=-120;FAM quench DR=101
O=c1c(-c2ccc(O)cc2)coc2c([C@@H]3O[C@H](CO)[C@@H](O)[C@H](O)[C@H]3O)c(O)ccc12,10,430,x,i,0,4,x,x,
CCOC(=O)C1(Cc2cccc(F)c2)CCN(CC(O)CO)CC1 (centres undefined),6,412,i,i,-3,78*,-1,103,
COc1ccccc1CNC(=O)C(=O)NCC1OCCN1S(=O)(=O)c1ccc2c(c1)OCCO2 (centres undefined),23,407,i,i,-1,41*,-2,100,
SMILES,SKN-1 inh,T cell modulator,Rce1 inhib,Myeloid diff MLP,Rin1-Abl PPI inh,GRK2 inh,GRK2 inh confirm,Aptamer quench SP,others
CCn1c(C)nc2cc(C(=O)N/N=C/c3cccc(OC)c3O)ccc21,1,222,i,i,0,7,x,x,
COc1ccccc1CN(C)C(=O)c1ccccc1SCC(=O)N1CCCC1,9,494,x,i,-2,0,x,x,
CN(C(=O)CSc1nnnn1-c1ccccc1)C1CCS(=O)(=O)C1 (centres undefined),3,185,i,i,1,4,x,x,
COc1ccc(Nc2nnc(SCC(=O)N3CC(=O)Nc4ccccc43)s2)cc1,-1,391,i,i,-3,2,x,x,
CCN1/C(=C/c2ccc3cc(C)ccc3[n+]2CC)Sc2ccc3sccc3c21,68,i,x,+,-10,84*,89*,99,Aptamer quench=67*
CCC(=O)Nc1nnc(SCC(=O)Nc2ccc3c(c2)OCCO3)s1,2,320,i,u,-3,68*,x,x,GRK2 confirm 2=-9;FAM quench SP=100
O=C(O)c1ccc(CSc2nnc(-c3ccco3)o2)cc1,12,132,i,i,-1,0,x,x,
COc1cc(C)c(C)cc1S(=O)(=O)N1CCN(Cc2ccccc2)CC1,-10,176,i,i,3,0,x,x,
Cc1ccc(/C(O)=C/c2nc3cc(C)ccc3oc2=O)cc1,-5,356,i,i,3,2,x,x,
COCC(C)n1c(SCC(=O)Nc2ccc3c(c2)OCCO3)nc2ccccc2c1=O (centres undefined),0,239,x,i,2,0,x,x,
COC(=O)c1ccccc1NC(=O)c1sc(Cl)nc1C,4,376,i,i,-2,1,x,x,
